Screening results: PubChem BioAssay, Broad Institute
T cruzi growth-1 = blocks T. cruzi growth in NIH3T3 culture. T. cruzi beta-gal in NIH3T3, GalScreen luminescence, 90 h. inhibition, % at 8.34 µM. 77,000 compounds, 5.9% hits;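 active = mean inhibition above about 93%, with at least 55% of replicates each passing it, limit read from the data, passing the limit was not always enough; inconclusive = only one of those two conditions holds; inactive = neither condition holds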
IDH1 R132H inh = IDH1 R132H (human) inhibition. O75874. IDH1 R132H reductase, diaphorase/resazurin fluorescence, 60 min. inhibition, % at 10 µM. 70,000 compounds, 0.18% hits; in the data active = inhibition above about 34%; inconclusive = no clear call, values can overlap the other calls; inactive = below about 11%;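 also: 0% = DMSO and 100% = no enzyme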
Target sequence (O75874 whole entry R132H): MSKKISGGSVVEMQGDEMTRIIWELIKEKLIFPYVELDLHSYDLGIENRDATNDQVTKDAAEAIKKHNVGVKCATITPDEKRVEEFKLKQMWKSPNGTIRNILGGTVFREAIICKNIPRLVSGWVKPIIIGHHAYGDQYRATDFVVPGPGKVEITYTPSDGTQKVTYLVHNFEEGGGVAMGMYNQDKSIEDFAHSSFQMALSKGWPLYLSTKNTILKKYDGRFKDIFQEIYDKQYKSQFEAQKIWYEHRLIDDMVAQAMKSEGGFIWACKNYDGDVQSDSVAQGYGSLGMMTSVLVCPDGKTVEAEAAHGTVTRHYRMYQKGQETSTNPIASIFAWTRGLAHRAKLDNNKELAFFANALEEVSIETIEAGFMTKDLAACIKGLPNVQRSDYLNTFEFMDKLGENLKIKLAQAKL
GASC1 inh = blocks human GASC-1 (KDM4C) demethylase activity. GST-KDM4C 2-372, H3K9me3 peptide, LANCE TR-FRET. inhibition, % at 12.5 µM. 96,000 compounds, 0.15% hits. AID 720574;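 active = mean replicate inhibition above about 25%, with at least 55% of replicates also reaching it, limit read from the data, passing the limit was not always enough; inconclusive = only one of those two conditions met; inactive = neither condition met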
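System: N-terminal GST-fused human GASC-1 (KDM4C) fragment, residues 2-372 / Amount: 10 nM GST-KDM4C in enzyme reaction / Also added: H3K9me3 peptide with Fe(II)/2OG / Times: 30 min demethylation and 1 h detection at room temperature / Signal: LANCE TR-FRET / Read-out basis: Fall in 671/618 emission ratio as inhibition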
T cruzi growth-2 = blocks T. cruzi growth in NIH3T3 host cells | T. cruzi beta-gal in NIH3T3, GalScreen luminescence, 90 h | inhibition, % at 8.35 µM | 5,600 compounds, 72% hits | shares compounds with T cruzi growth-1;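 active = mean replicate inhibition above about 95% and at least 55% of replicates individually reaching it, limit read from the data; inconclusive = only one of the two criteria is met; inactive = neither criterion is met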
T cruzi growth-3 = inhibitors of T. cruzi proliferation. shares compounds with T cruzi growth-1. T. cruzi beta-gal in NIH3T3, GalScreen luminescence, 90 h. inhibition, % at 2.09 µM. 5,600 compounds, 21% hits. AID 651740;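 active = mean inhibition above about 95%, with at least 55% of replicates also reaching it, limit read from the data; inconclusive = meets just one of the two conditions; inactive = meets neither condition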;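 also: plate controls were neutral control median for no effect and positive control median for full effect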
NIH3T3 tox = NIH/3T3 (mouse) viability loss; 5,600 compounds, 14% hits; shares compounds with T cruzi growth-1; NIH/3T3 viability, CellTiter-Glo ATP luminescence, 90 h; cytotoxicity (signal decrease), % at 8.35 µM;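 active = mean signal decrease across replicates above about 35% based on untreated-well scatter, with enough replicates individually passing, limit read from the data; inconclusive = no rule stated though some were filed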;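 also: 0% = median of neutral control wells and 100% = median of positive control wells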
3T3 cytotox 2 = cytotoxicity in mouse NIH/3T3 fibroblasts | shares compounds with T cruzi growth-1 | NIH/3T3 viability, CellTiter-Glo ATP luminescence, 90 h | inhibition, % at 24.9 µM | 5,600 compounds, 56% hits | AID 651744;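 active = mean loss of cell viability signal at or above a set limit, and enough replicates individually reaching it; inconclusive = meets only the mean limit or only the replicate share; inactive = meets neither condition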;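 also: 0% = median of neutral control wells and 100% = median of positive control wells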
Active calls of the source: *; ? = inconclusive; . = no result shown. The sample as a whole holds a higher share of hits than the screen did.

SMILES	T cruzi growth-1	IDH1 R132H inh	GASC1 inh	T cruzi growth-2	T cruzi growth-3	NIH3T3 tox	3T3 cytotox 2
C[C@@H]1CN([C@@H](C)CO)C(=O)c2cc(NC(=O)Cc3ccccc3)ccc2O[C@H]1CN(C)Cc1ccc(C(=O)O)cc1	16	-1	0	.	.	.	.
C[C@H]1CCCCO[C@H](CN(C)C(=O)c2ccncc2)[C@@H](C)CN([C@@H](C)CO)C(=O)c2cc(NC(=O)c3ccccc3)ccc2O1	100*	.	0	51	11	-4	-8
C[C@@H]1CCCCO[C@@H](CN(C)CC2CCCCC2)[C@H](C)CN([C@H](C)CO)C(=O)c2cc(NC(=O)NC3CCCCC3)ccc2O1	106*	0	-1	104*	84	3	107*
C/C=C/c1ccc([C@@H]2[C@@H](CO)N(Cc3cccc(F)c3)C23CN(C(C)=O)C3)cc1	.	.	1	.	.	.	.
COc1cccc(-c2ccc3c(c2)O[C@@H](CN(C)Cc2cccnc2)[C@H](C)CN([C@@H](C)CO)S3(=O)=O)c1	112*	0	2	92	104*	48*	88*
CC(C)CC#Cc1ccc([C@H]2[C@H](CO)N3C(=O)CN(C(=O)NC4CCCC4)C[C@@H]23)cc1	.	.	-1	.	.	.	.
CC(C)CC#Cc1ccc2c(c1)O[C@@H](CN(C)C(=O)Nc1ccccc1F)[C@H](C)CN([C@H](C)CO)S2(=O)=O	115*	0	-2	109*	42	29	78*
CCCNC(=O)[C@@H]1[C@@H](CO)[C@@H]2Cn3c(ccc(C4=CCCC4)c3=O)[C@@H]2N1C(=O)c1cnccn1	97*	.	-1	22	0	-22	-3
Cc1ccc(S(=O)(=O)Nc2ccc3c(c2)C(=O)N([C@@H](C)CO)C[C@H](C)[C@H](CN(C)S(=O)(=O)c2ccc(F)cc2)OCCCC[C@@H](C)O3)cc1	?	-10	0	105*	77	20	32*
C[C@H](CO)N1C[C@H](C)[C@H](CN(C)C(=O)Nc2cccc3ccccc23)Oc2ccc(NC(=O)C3CCCCC3)cc2CC1=O	15	-1	0	.	.	.	.
C[C@@H]1CCCCO[C@H](CN(C)C(=O)Nc2cccc3ccccc23)[C@H](C)CN([C@@H](C)CO)C(=O)c2cc(NC(=O)Nc3cccc4ccccc34)ccc2O1	38	.	0	.	.	.	.
COc1ccc(CN(C)C[C@@H]2Oc3c(NS(=O)(=O)c4ccc(C)cc4)cccc3C(=O)N([C@@H](C)CO)C[C@H]2C)cc1	-11	.	-3	.	.	.	.
Cn1cnc(CCNC(=O)C[C@@H]2CC[C@@H]3[C@H](COC[C@H](O)CN3C(=O)Nc3ccc(C(F)(F)F)cc3)O2)c1	107*	.	-1	45	-42	19	24
CC(=O)N1CCCCN2[C@@H](CO)[C@@H](c3ccc(-c4ccncc4)cc3)[C@@H]2C1	54	.	0	.	.	.	.
CCS(=O)(=O)N1CC2(C1)[C@H](c1ccccc1)[C@H](CO)N2C(=O)c1ccccc1	.	.	21	.	.	.	.
COc1ccc(-c2ccc3c(c2)[C@@H]2[C@@H](CCN2Cc2ccncc2)[C@@H](CO)N3)cc1	84	.	2	.	.	.	.
N#C[C@@H]1[C@H](c2ccc(C#Cc3ccccc3F)cc2)[C@@H](CO)N1C(=O)C1CC1	99*	.	0	99*	43	6	43*
C[C@@H]1CN([C@H](C)CO)C(=O)c2cc(NC(=O)c3ccccc3)ccc2O[C@@H](C)CCCCO[C@@H]1CN(C)Cc1ccccc1	?	1	1	108*	62	-6	35*
C[C@@H]1CN([C@H](C)CO)C(=O)c2cc(NC(=O)Nc3cccc4ccccc34)ccc2O[C@@H](C)CCCCO[C@@H]1CN(C)Cc1ccncc1	49	.	0	.	.	.	.
C[C@H](CO)N1C[C@H](C)[C@H](CN(C)CC2CCCCC2)OCCCC[C@H](C)Oc2ccc(NC(=O)Nc3ccc(C(F)(F)F)cc3)cc2C1=O	95*	.	-1	91	106*	120*	105*
C[C@@H]1CN([C@H](C)CO)S(=O)(=O)c2ccc(C3=CCCC3)cc2O[C@@H]1CN(C)S(=O)(=O)c1ccc(F)cc1	122*	-2	11	110*	40	20	32*
O=C(Nc1ccc(F)cc1)N1CC(=O)N2[C@H](C1)[C@H](c1ccc(-c3cccc(F)c3)cc1)[C@@H]2CO	.	.	0	.	.	.	.
CCN(C[C@H]1[C@H](c2ccc(-c3cccnc3)cc2)[C@@H](CO)N1C(C)=O)C(C)=O	-15	.	4	.	.	.	.
